In ChEMBL document CHEMBL1138555, “N-acylated and N,N'-diacylated imidazolidine-2-thione derivatives and N,N'-diacylated tetrahydropyrimidine-2(1H)-thione analogues: synthesis and antiproliferative activity” (Eur J Med Chem, 2009):

Assays:
Assay type in all cases: functional
NCI-H322M = assay: Growth inhibition of human NCI-H322M cells after 48 hrs by sulforhodamine B assay
How it was run: (§1)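 NCI screen panel. Five 10-fold concentrations from 10^-4 to 10^-8 M. Exposure for the last 48 h of a 72 h incubation. Growth estimated by sulforhodamine B protein assay. GI50 is the concentration giving 50% growth inhibition. Where that level was not reached or was exceeded, the value is given as above or below the highest or lowest concentration tested.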

SR = assay: Growth inhibition of human SR cells after 48 hrs by sulforhodamine B assay
How it was run: (§2)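 NCI in vitro panel screen. Compounds tested at five 10-fold dilutions, 10^-4 to 10^-8 M. Cells in 96-well plates were exposed for the last 48 h of a 72 h incubation. Viability/growth was read by sulforhodamine B protein assay. GI50 is the concentration giving 50% growth inhibition. Values beyond the tested range are reported as greater or less than the maximum or minimum concentration.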

MDA-MB-435 = assay: Growth inhibition of human MDA-MB-435 cells after 48 hrs by sulforhodamine B assay; settings: MDA-MB-435, 48 h; how it was run: as §1
KM12 = assay: Growth inhibition of human KM12 cells after 48 hrs by sulforhodamine B assay; settings: KM12, 48 h; how it was run: as §1
TK-10 = assay: Growth inhibition of human TK10 cells after 48 hrs by sulforhodamine B assay; settings: TK-10, 48 h; how it was run: as §2
SF-295 = assay: Growth inhibition of human SF295 cells after 48 hrs by sulforhodamine B assay; settings: SF-295, 48 h; how it was run: as §1
SW-620 = assay: Growth inhibition of human SW620 cells after 48 hrs by sulforhodamine B assay; settings: SW-620, 48 h; how it was run: as §2
MDA-MB-231 = assay: Growth inhibition of human MDA-MB-231 cells after 48 hrs by sulforhodamine B assay; settings: MDA-MB-231, 48 h; how it was run: as §1
A549 = assay: Growth inhibition of human A549 cells after 48 hrs by sulforhodamine B assay; settings: A549, 48 h; how it was run: as §1
M14 = assay: Growth inhibition of human M14 cells after 48 hrs by sulforhodamine B assay; settings: M14, 48 h; how it was run: as §1
CAKI-1 = assay: Growth inhibition of human Caki1 cells after 48 hrs by sulforhodamine B assay; settings: CAKI-1, 48 h; how it was run: as §1
[1] = Growth inhibition of human Hs 578T cells after 48 hrs by sulforhodamine B assay; how it was run: as §1
NCI-H226 = assay: Growth inhibition of human NCI-H226 cells after 48 hrs by sulforhodamine B assay; settings: NCI-H226, 48 h; how it was run: as §1
COLO 205 = assay: Growth inhibition of human COLO205 cells after 48 hrs by sulforhodamine B assay; settings: COLO 205, 48 h; how it was run: as §1
SK-OV-3 = assay: Growth inhibition of human SKOV3 cells after 48 hrs by sulforhodamine B assay; settings: SK-OV-3, 48 h; how it was run: as §1
ACHN = assay: Growth inhibition of human ACHN cells after 48 hrs by sulforhodamine B assay; how it was run: as §1
MDA-N = assay: Growth inhibition of human MDA-N cells after 48 hrs by sulforhodamine B assay
How it was run: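 NCI screen panel. Five 10-fold concentrations from 10^-4 to 10^-8 M. Exposure for the last 48 h of a 72 h incubation. Growth estimated by sulforhodamine B protein assay. Where that level was not reached or was exceeded, the value is given as above or below the highest or lowest concentration tested.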

K562 = assay: Growth inhibition of human K562 cells after 48 hrs by sulforhodamine B assay; settings: K562, 48 h; how it was run: as §1
SK-MEL-5 = assay: Growth inhibition of human SK-MEL-5 cells after 48 hrs by sulforhodamine B assay; settings: SK-MEL-5, 48 h; how it was run: as §1
HCC 2998 = assay: Growth inhibition of human HCC2998 cells after 48 hrs by sulforhodamine B assay; settings: HCC 2998, 48 h; how it was run: as §1

| SMILES | GI50 (NCI-H322M) | GI50 (SR) | GI50 (MDA-MB-435) | GI50 (KM12) | GI50 (TK-10) | GI50 (SF-295) | GI50 (SW-620) | GI50 (MDA-MB-231) | GI50 (A549) | GI50 (M14) | GI50 (CAKI-1) | GI50 [1] | GI50 (NCI-H226) | GI50 (COLO 205) | GI50 (SK-OV-3) | GI50 (ACHN) | GI50 (MDA-N) | GI50 (K562) | GI50 (SK-MEL-5) | GI50 (HCC 2998) |
| --- | --- | --- | --- | --- | --- | --- | --- | --- | --- | --- | --- | --- | --- | --- | --- | --- | --- | --- | --- | --- |
| O=C(c1cc(Cl)cc(Cl)c1)N1CCN(C(=O)c2cc(Cl)cc(Cl)c2)C1=S | 16.8 µM | 3.3 µM | 9 µM | 10.1 µM | 10.7 µM | 19.5 µM | 11.1 µM | 16.2 µM | 18.4 µM | 11.9 µM | 9.7 µM | 21.4 µM | 23.7 µM | 18.3 µM | 15.3 µM | 17.4 µM | 13 µM | 4.8 µM | 16.1 µM | 16.7 µM |
| O=CN1CCN(C(=O)c2ccco2)C1=S | 18.5 µM | 2.1 µM | 6.4 µM | 5.3 µM | 14.3 µM | 21.4 µM | 5.5 µM | 15.9 µM | 12.5 µM | 10.7 µM | 5.1 µM | 11 µM | 28.5 µM | 8.7 µM | 26.6 µM | 6.5 µM | 9.1 µM | 2.6 µM | 12.7 µM | 13.4 µM |
| COc1cc(C(=O)N2CCN(C=O)C2=S)cc(OC)c1OC | 24.8 µM |  | 15.5 µM | 14.4 µM | 17.1 µM | 29.3 µM | 26.8 µM | 21.5 µM | 33.2 µM | 20.6 µM | 13.6 µM | 27.6 µM | 35.9 µM | 20.2 µM | 21.9 µM | 20.1 µM | 17.9 µM | 30.8 µM |  | 19.8 µM |
| O=C(c1ccc(Cl)cc1Cl)N1CCN(C(=O)c2ccc(Cl)cc2Cl)C1=S | 18.1 µM |  | 16.4 µM | 15.3 µM | 36.3 µM | 22.9 µM | 28.2 µM | 19.1 µM | 20.1 µM | 16.3 µM | 22.1 µM | 41 µM | 40.9 µM | 21 µM | 22.8 µM | 21.3 µM | 20 µM | 31.4 µM |  | 22 µM |
| COc1cc(C(=O)N2CCN(C(=O)c3cc(OC)c(OC)c(OC)c3)C2=S)cc(OC)c1OC | 17.4 µM |  | 13.1 µM | 14.2 µM | 17 µM | 19 µM | 20.3 µM | 16.7 µM | 19.9 µM | 16.8 µM | 12.3 µM | 24.7 µM | 19.5 µM | 19.4 µM | 20.2 µM | 17.8 µM | 15 µM | 24.9 µM |  | 19 µM |
| O=C(c1cccs1)N1CCN(C(=O)c2cccs2)C1=S | 15.5 µM | 3.4 µM | 2.8 µM | 3.4 µM | 5.4 µM | 16.7 µM | 4.8 µM | 9.4 µM | 4 µM | 3.6 µM | 3.4 µM | 16.6 µM | 15.9 µM | 7.7 µM | 15.9 µM | 15 µM | 2.6 µM | 3.5 µM | 4.6 µM | 8 µM |
| O=C(c1ccc(Cl)c(Cl)c1)N1CCN(C(=O)c2ccc(Cl)c(Cl)c2)C1=S | 19.8 µM |  | 15.4 µM | 16.1 µM | 18.5 µM | 18.5 µM | 21.3 µM | 18.8 µM | 27.8 µM | 19.6 µM | 14 µM | 29.1 µM | 19 µM | 17.7 µM | 18.2 µM | 19.2 µM | 18.3 µM | 16.5 µM |  | 19.9 µM |
| O=C(c1ccco1)N1CCN(C(=O)c2ccco2)C1=S | 15.7 µM | 1.8 µM | 4 µM | 4 µM | 6.3 µM | 16.9 µM | 5.5 µM | 12.2 µM | 9.8 µM | 7.7 µM | 5.1 µM | 6.8 µM | 28.7 µM | 9.4 µM | 16 µM | 4.7 µM | 5 µM | 1 µM | 10.1 µM | 12.4 µM |
